Assay results from ChEMBL document CHEMBL2390864, “Artemisinin-derived dimer phosphate esters as potent anti-cytomegalovirus (anti-CMV) and anti-cancer agents: a structure-activity study” (Bioorg Med Chem, 2013).

Assays:
[1] = Cytotoxicity against human JURKAT-TALL cells after 48 hrs by Alamar Blue assay; assay type: functional, cell-based
Outline: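 Jurkat T-ALL cells were treated with compound for 48 h, and growth inhibition was read by AlamarBlue assay to give IC50.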

[2] = Therapeutic index, ratio of IC50 for PHA-stimulated human PBMC cells to IC50 for human JURKAT-TALL cells; assay type: cell-based; details: PHA-stimulated PBMC cells versus JURKAT-TALL cells, read-out: Ratio IC50
Outline: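 The therapeutic index is the IC50 in PHA-stimulated PBMCs (PHA 10 µg/ml for 24 h, then drug for 48 h, AlamarBlue) divided by the IC50 in Jurkat cells (drug for 48 h, AlamarBlue).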

PBMC = test: Cytotoxicity against PHA-stimulated human PBMC cells after 48 hrs by Alamar Blue assay; assay type: cell-based
Outline: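 PBMCs came from 4 consenting healthy volunteers and were stimulated with phytohemagglutinin (10 µg/ml) for 24 h. Drug or vehicle was then added for a further 48 h, and viability was read by AlamarBlue. IC50 is the average of 4 experiments, each run in triplicate.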

[3] = Selectivity index, ratio of CC50 for HFF to EC50 for Cytomegalovirus
Cytomegalovirus = test: Antiviral activity against Cytomegalovirus infected in HFF after 72 hrs by luciferase reporter gene assay; assay type: functional, organism-based; details: Human betaherpesvirus 5, 72 h
Outline: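 Human foreskin fibroblasts (HFFs) were infected with CMV and treated with compound across a dose range. Luciferase activity was read at 72 h post infection as a marker of late CMV gene expression. EC50 was derived from this read-out.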

Row | SMILES | IC50 [1] [nM] | selectivity ratio [2] | IC50 (PBMC) [nM] | Ratio CC50/EC50 [3] | EC50 (Cytomegalovirus) [nM]
1 | C[C@H]1[C@@H](CC(COP(=O)(Oc2ccccc2)Oc2ccccc2)C[C@H]2O[C@@H]3O[C@@]4(C)CC[C@H]5[C@H](C)CC[C@@H]([C@H]2C)[C@@]35OO4)O[C@@H]2O[C@@]3(C)CC[C@H]4[C@H](C)CC[C@@H]1[C@@]24OO3 (stereo partly specified) | 100 | 14.8 | 1480 | 1500 | 39
2 | C[C@H]1[C@@H](CC(COP(=O)(Oc2ccc(Cl)cc2)Oc2ccc(Cl)cc2)C[C@H]2O[C@@H]3O[C@@]4(C)CC[C@H]5[C@H](C)CC[C@@H]([C@H]2C)[C@@]35OO4)O[C@@H]2O[C@@]3(C)CC[C@H]4[C@H](C)CC[C@@H]1[C@@]24OO3 (stereo partly specified) | 152 | > 263 | > 40000 | – | 66
3 | CC(C)c1ccc(OP(=O)(OCC(C[C@H]2O[C@@H]3O[C@@]4(C)CC[C@H]5[C@H](C)CC[C@@H]([C@H]2C)[C@@]35OO4)C[C@H]2O[C@@H]3O[C@@]4(C)CC[C@H]5[C@H](C)CC[C@@H]([C@H]2C)[C@@]35OO4)Oc2ccc(C(C)C)cc2)cc1 (stereo partly specified) | 511 | > 78.3 | > 40000 | – | 300
4 | Cc1cccc(C)c1OP(=O)(OCC(C[C@H]1O[C@@H]2O[C@@]3(C)CC[C@H]4[C@H](C)CC[C@@H]([C@H]1C)[C@@]24OO3)C[C@H]1O[C@@H]2O[C@@]3(C)CC[C@H]4[C@H](C)CC[C@@H]([C@H]1C)[C@@]24OO3)Oc1c(C)cccc1C (stereo partly specified) | 296 | > 135 | > 40000 | – | 71
5 | C[C@H]1[C@@H](CC(COP(=O)(OC2CCCCC2)OC2CCCCC2)C[C@H]2O[C@@H]3O[C@@]4(C)CC[C@H]5[C@H](C)CC[C@@H]([C@H]2C)[C@@]35OO4)O[C@@H]2O[C@@]3(C)CC[C@H]4[C@H](C)CC[C@@H]1[C@@]24OO3 (stereo partly specified) | 287 | 7.1 | 2030 | – | 44
6 | C[C@H]1[C@@H](CC(COP(=O)(O)Oc2ccccc2)C[C@H]2O[C@@H]3O[C@@]4(C)CC[C@H]5[C@H](C)CC[C@@H]([C@H]2C)[C@@]35OO4)O[C@@H]2O[C@@]3(C)CC[C@H]4[C@H](C)CC[C@@H]1[C@@]24OO3 (stereo partly specified) | 7440 | – | > 40000 | – | > 300
7 | C[C@H]1[C@@H](CC(CO)C[C@H]2O[C@@H]3O[C@@]4(C)CC[C@H]5[C@H](C)CC[C@@H]([C@H]2C)[C@@]35OO4)O[C@@H]2O[C@@]3(C)CC[C@H]4[C@H](C)CC[C@@H]1[C@@]24OO3 (stereo partly specified) | – | – | – | – | 160
8 | C[C@H]1[C@@H](CC(COP(=S)(Oc2ccccc2)Oc2ccccc2)C[C@H]2O[C@@H]3O[C@@]4(C)CC[C@H]5[C@H](C)CC[C@@H]([C@H]2C)[C@@]35OO4)O[C@@H]2O[C@@]3(C)CC[C@H]4[C@H](C)CC[C@@H]1[C@@]24OO3 (stereo partly specified) | 1750 | > 22.9 | > 40000 | – | 78
9 | C[C@H]1[C@@H](CC(COP2(=O)Oc3ccccc3-c3ccccc3O2)C[C@H]2O[C@@H]3O[C@@]4(C)CC[C@H]5[C@H](C)CC[C@@H]([C@H]2C)[C@@]35OO4)O[C@@H]2O[C@@]3(C)CC[C@H]4[C@H](C)CC[C@@H]1[C@@]24OO3 (stereo partly specified) | 220 | 10.4 | 2280 | – | 72
10 | C[C@H]1[C@@H](CC(COP2(=S)Oc3ccccc3-c3ccccc3O2)C[C@H]2O[C@@H]3O[C@@]4(C)CC[C@H]5[C@H](C)CC[C@@H]([C@H]2C)[C@@]35OO4)O[C@@H]2O[C@@]3(C)CC[C@H]4[C@H](C)CC[C@@H]1[C@@]24OO3 (stereo partly specified) | 1930 | > 20.7 | > 40000 | – | 70
11 | CO[C@H]1O[C@@H]2O[C@@]3(C)CC[C@H]4[C@H](C)CC[C@@H]([C@H]1C)[C@@]24OO3 | > 30000 | – | > 100000 | – | 5300
12 | COc1cccc2c1C(=O)c1c(O)c3c(c(O)c1C2=O)C[C@@](O)(C(=O)CO)C[C@@H]3O[C@H]1C[C@H](N)[C@H](O)[C@H](C)O1 [DOXORUBICIN] | 9.6 | – | 271 | – | –
13 | C[C@H]1[C@H](OC(=O)CCC(=O)O)O[C@@H]2O[C@@]3(C)CC[C@H]4[C@H](C)CC[C@@H]1[C@@]24OO3 [SODIUM ARESUNATE] | 6890 | 4 | 27400 | – | 18500
